CHRM4 PAM: positive allosteric modulators of human muscarinic M4 receptor | 0.4% of 360,000 active | CHO-K1 hM4/Gqi5, Fluo-8 calcium fluorescence, ACh EC20; 0% = ACh EC20, 100% = maximal ACh | P08173 | activation, % at 3 µM;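 active = activation above its plate's cutoff, the mean activation of sample wells plus 3 SD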
M5 PAM: potentiates acetylcholine response at human M5 receptor; activation, % at 3 µM; 0.3% of 360,000 active; P08912; AID 624038; CHO-K1 hM5, Fluo-8 calcium, ACh EC20 PAM; 0% = ACh EC20, 100% = ACh EC100;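 active = activation above the run cutoff, the mean activation of all test compounds plus 3 SD, cut at about 18% in these data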
Target sequence (P08912 whole entry, looked up): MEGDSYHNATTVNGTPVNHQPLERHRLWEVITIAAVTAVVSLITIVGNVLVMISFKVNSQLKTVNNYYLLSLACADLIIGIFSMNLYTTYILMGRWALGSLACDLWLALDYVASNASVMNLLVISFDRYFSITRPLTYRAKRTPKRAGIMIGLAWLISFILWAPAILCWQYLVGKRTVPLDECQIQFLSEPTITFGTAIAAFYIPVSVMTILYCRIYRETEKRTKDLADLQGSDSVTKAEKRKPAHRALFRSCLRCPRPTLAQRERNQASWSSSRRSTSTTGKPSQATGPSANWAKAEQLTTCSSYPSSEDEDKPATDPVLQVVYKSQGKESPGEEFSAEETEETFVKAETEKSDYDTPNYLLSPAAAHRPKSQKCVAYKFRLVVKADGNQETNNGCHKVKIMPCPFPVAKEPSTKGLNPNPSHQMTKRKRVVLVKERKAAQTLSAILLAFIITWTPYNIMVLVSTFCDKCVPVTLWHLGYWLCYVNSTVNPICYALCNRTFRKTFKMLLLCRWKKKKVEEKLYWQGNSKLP
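System: CHO-K1 hM5 cells. Reagent: acetylcholine, EC20 level. Compound dosing: single dose, 3 µM nominal final test concentration. Timing: Post-acetylcholine fluorescence recording 140 s. Detection: Fluo-8 calcium fluorescence. Read-out: % activation, ACh-normalized. Benchmarks: ACh EC20 and EC100 wells. Repeats: singlicate, one well per test compound.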
M4 antag: blocks acetylcholine activation of human M4 receptor; P08173; 0.73% of 360,000 active; inhibition, % at 3 µM; AID 624125; CHO-hM4 cells, ACh EC80, Fluo-8 calcium fluorescence;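 active = inhibition above its plate's cutoff, the mean inhibition of sample wells plus 3 SD, cut at about 27% in these data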;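 note: 0% = acetylcholine EC80 with DMSO and 100% = DMSO without agonist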
M4 ag: CHRM4 agonism in calcium assay; P08173; CHO-K1 hM4/Gqi5, Fluo-8 calcium fluorescence; vehicle 0%, full acetylcholine response 100%; activation, % at 3 µM; 0.14% of 360,000 active;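 active = activation above the run mean over all test wells plus 3 SD, cut at about 32% in these data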;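 note: peak over basal fluorescence ratio per well then scaled between controls; 0% = DMSO wells and 100% = acetylcholine at EC100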
CHRM5 agonist: CHRM5 agonism in calcium assay; P08912; CHO-K1 hM5 cells, Fluo-8 calcium fluorescence; 0% DMSO wells, 100% maximal acetylcholine response; activation, % at 3 µM; 0.19% of 360,000 active;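 active = activation above the run's mean over test compounds plus 3 SD, cut at about 23% in these data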;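 note: signal is peak over basal fluorescence ratio across the kinetic read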
M5 antag: blocks acetylcholine activation of human M5 receptor; AID 624040; 0.59% of 360,000 active; CHO-hM5 cells, Fluo-8 calcium fluorescence, ACh EC80; inhibition, % at 3 µM; P08912;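 active = inhibition above a per-plate cutoff, the mean of that plate's test compounds plus 3 SD, cut at about 27% in these data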;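 note: 0% = acetylcholine EC80 with DMSO and 100% = DMSO without agonist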
* hit, by the source's call. Hits are enriched below; roughly 1.8% of the tested compounds scored in any of these assays.

SMILES | CHRM4 PAM | M5 PAM | M4 antag | M4 ag | CHRM5 agonist | M5 antag
CC1(C(O)(C#CC[N+]2(C)CCCCC2)c2ccccc2)CCCC1 (stereo not given) | -21 | -20 | 99* | 0 | -10 | 100*
COc1ccccc1Nc1nc2ccccc2n1C | -8 | 5 | 44* | -1 | 0 | 2
COc1ccc(-c2c[n+](CC(=O)OC3CC(C)CCC3C(C)C)c3n2CCC3)cc1 (stereo not given) | -24 | -31 | 34* | 1 | -15 | 65*
O=C(NCCc1c[nH]c2ccccc12)c1ccc([N+](=O)[O-])o1 | 1 | -4 | 3 | 2 | 0 | 8
CN(CCO)c1cc(Sc2nc3ccccc3s2)c2nonc2c1[N+](=O)[O-] | -13 | -13 | 93* | 4 | 1 | 21
O=[N+]([O-])c1ccc(CSc2nnc(-c3cccnc3)o2)cc1 | -5 | 22* | 5 | -1 | 6 | -11
CCCC(=O)N1CCC1(C)C(=O)NS(=O)(=O)c1cccc(Cl)c1 (stereo not given) | 4 | -4 | -4 | 0 | 1 | 3
CCCCNc1c(CCc2ccccc2)nc2nc(C)cc(C)n12 | -4 | -5 | 5 | 0 | 2 | 0
CCC(CO)NCC#Cc1ccccc1 (stereo not given) | -16 | 2 | 40* | 2 | -6 | 7
COc1cc(/C=C2/SC(=S)N(Cc3ccccc3)C2=O)cc(Cl)c1O | -13 | -5 | 18 | 16 | 8 | 33*
COc1ccc(-c2[nH]c(-c3ccc(C)cc3)nc2SCC(=O)NCc2ccco2)cc1OC | 21* | 4 | -24 | 0 | -2 | -9
Cc1c(C=O)c(=O)n(-c2ccccc2)n1-c1ccccc1 | 15 | 0 | -8 | 0 | -1 | -5
COC(=O)[C@@]1(Sc2ccc(C)cc2)CC(=O)N(c2ccc(Cl)cc2)[C@@H]1c1ccccc1 | 1 | -3 | -2 | 0 | -1 | -6
NS(=O)(=O)c1ccc(NC(=O)CCC(=O)c2cccs2)cc1 | -4 | 0 | -12 | 1 | -2 | 2
CC(=O)COc1cccc2ccc(/C=C/c3ccc(Br)s3)nc12 | -4 | 23* | -24 | 6 | 8 | -10
CC(C)CNC(=O)COC(=O)C1c2ccccc2Oc2ccccc21 | -6 | -1 | -25 | 3 | -3 | -2
CN(CCOc1ccc(Cl)cc1)C(=O)c1cc(-c2ccco2)nc2ccccc12 | -10 | -26 | 19 | 22 | 2 | 28*
CCC(C)(C)c1ccc(OCCCC[n+]2cccc(C)c2)c(C(C)(C)CC)c1 | -17 | -21 | 47* | 2 | -10 | 28*
COc1cc(/C=C2\SC(=S)N(Nc3ncc(C(F)(F)F)cc3Cl)C2=O)ccc1O | -18 | -47 | 39* | 25 | 6 | 27
O=C(Nc1ccccc1N1CCOCC1)c1cc(-c2ccco2)nc2ccccc12 | -18 | -17 | 35* | 13 | 3 | 25
CC(=O)OC[C@]1(OC(C)=O)C[C@@]23CC[C@H]4[C@@](C)(CCC[C@@]4(C)C(=O)O)[C@@H]2CC[C@@H]1C3 | 2 | -2 | -1 | 1 | -1 | 7
CC(=O)Nc1ccc(S(=O)(=O)NCCc2cn3nc(C)c(C)nc3n2)cc1 | 9 | 10 | 3 | 1 | -3 | -1
CC1=CC(C)C(/C=N/N=C(N)N)C(C)C1 (stereo not given) | 3 | 21* | 3 | 0 | 0 | -13
O=C1NC2(CCOc3ccccc32)C(=O)N1CC(=O)N(Cc1ccccc1)C1CCS(=O)(=O)C1 (stereo not given) | 4 | 22* | -4 | 1 | 0 | -23
CC[C@H](C)[C@H](NC(=O)OCc1ccccc1)C(=O)OCC(=O)N1CCN(c2ccc(OC)cc2)CC1 | 1 | -16 | -5 | 14 | 6 | 11
CC(OC(=O)CNC(=O)c1cccs1)C(=O)Nc1ccc(S(N)(=O)=O)cc1 (stereo not given) | 2 | 2 | 3 | 1 | 0 | 7
COc1ccc2c(c1)-c1nc(NC(=O)c3ccco3)sc1CC2 | 0 | 11 | -9 | 6 | 19 | -13

Screens deposited in PubChem by The Scripps Research Institute Molecular Screening Center.
